# Screening data from PubChem.
# An excerpt weighted towards active compounds, which were near 2% of everything screened.
# CDK5 p35 inh – inhibitors of human CDK5/p35 kinase; Q00535+Q15078; Recombinant CDK5/p35, ADP-Glo luminescence, 60 min; inhibition, % at 10 µM; actives 0.01% (n = 330,000);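 active = highest replicate inhibition of at least 50% and at least 75% of replicates reaching 50%; inconclusive = only one of the two criteria met; inactive = both criteria failed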;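 note: plate controls were DMSO neutral control for no effect and GW8510 at 10 µM for full effect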
# Target sequence (Q00535 whole entry, looked up): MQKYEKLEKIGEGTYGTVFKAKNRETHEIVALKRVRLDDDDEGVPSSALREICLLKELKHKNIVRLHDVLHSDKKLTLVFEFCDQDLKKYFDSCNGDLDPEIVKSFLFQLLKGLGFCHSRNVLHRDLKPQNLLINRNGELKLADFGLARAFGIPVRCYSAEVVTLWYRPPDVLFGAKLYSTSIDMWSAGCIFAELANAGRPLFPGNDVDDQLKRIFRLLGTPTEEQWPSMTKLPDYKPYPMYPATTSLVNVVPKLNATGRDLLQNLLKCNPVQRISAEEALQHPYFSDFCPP
# Target sequence (Q15078 whole entry, looked up): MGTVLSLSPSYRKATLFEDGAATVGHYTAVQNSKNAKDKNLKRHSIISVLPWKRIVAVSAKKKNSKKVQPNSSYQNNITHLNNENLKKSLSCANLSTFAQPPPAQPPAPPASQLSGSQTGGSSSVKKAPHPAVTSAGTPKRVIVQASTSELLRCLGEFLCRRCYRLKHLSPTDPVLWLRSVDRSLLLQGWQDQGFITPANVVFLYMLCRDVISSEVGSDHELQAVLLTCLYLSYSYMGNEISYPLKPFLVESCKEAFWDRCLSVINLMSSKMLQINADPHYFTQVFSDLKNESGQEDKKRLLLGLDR
# dFosB act-1 – enhances mouse delta FosB homodimer DNA binding; AID 493131; P13346; purified delta FosB, TAMRA-CDK5 oligo fluorescence polarization; percent of positive-control signal above neutral wells; activation, % at 25 µM; actives 0.99% (n = 340,000);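 active = mean activation above about 17%, with every replicate also reaching it, limit read from the data, passing the limit was not always enough; inconclusive = only one of the two conditions met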
# SR-BI DiI-HDL act – activators of SR-BI mediated HDL lipid uptake | activation, % at 12.5 µM | CHO ldlA[mSR-BI] cells, DiI-HDL uptake fluorescence, 3 h; 100 = double the neutral-control signal | actives 0.096% (n = 320,000);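 active = mean replicate activation of at least 60% and every replicate at or above 60%; inconclusive = mean or all-replicate condition met, but not both; inactive = mean below 60% and not all replicates reaching 60%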;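 note: 0% = median plate neutral-control signal and 100% = twice that signal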
#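 System: LDL receptor-deficient CHO ldlA cells overexpressing murine SR-BI | Timing: 3 h uptake period with compound, 37 °C | Medium: HEPES-buffered (25 mM, pH 7.4) F12 plus 0.5% BSA | Dosing: Single-point compound dose | Signal: Bottom-read fluorescence, 550/595 nm | Read-out: Retained DiI signal reflecting DiI-HDL uptake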
# SR-BI DiI inh – mouse SR-BI HDL lipid transfer inhibition | ldlA[mSR-BI] CHO cells, DiI-HDL uptake fluorescence, 3 h | inhibition, % at 12.5 µM | actives 0.96% (n = 320,000) | AID 488896;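 active = mean replicate inhibition of at least 70% and a set share of replicates each scoring 70 or more; inconclusive = meets just one of the two criteria; inactive = fails both criteria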;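 note: 0% = median of neutral control wells and 100% = median of positive control wells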
# DiI quencher – counter-screen for SR-BI lipid transfer inhibitors: DiI fluorescence quenchers. shares compounds with SR-BI DiI inh. cell-free DiI-HDL fluorescence quenching, 30 min. AC50, µM (doses to about 35 µM), for the others: at the top dose activity change, negative = quenching. actives 20% (n = 470);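 active = quenching, a falling signal, with AC50 below a set limit tied to the top valid dose, actives reach about 32 µM in these data; inconclusive = no clear call, values can overlap the other calls; inactive = rising signal, and the rest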
# dFosB act-2 – activators of mouse delta FosB homodimer DNA binding | 2,400 tested, under 10 active | shares compounds with dFosB act-1 | purified delta FosB, TAMRA-CDK5 oligo fluorescence polarization; normalised: neutral wells 0, positive control 100 | AID 588690 | activation, % at 24.9 µM;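 active = highest replicate activation at or above 34% and every replicate reaching that threshold; inconclusive = meets only one of the two criteria; inactive = meets neither criterion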;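 note: higher polarization means more probe DNA bound by delta FosB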
# Numbers without * were called inactive; ? = inconclusive; . = not tested or not shown.
SMILES,CDK5 p35 inh,dFosB act-1,SR-BI DiI-HDL act,SR-BI DiI inh,dFosB act-2,others
Cc1ccc(NC(=O)N2CCCCCC2)c(C)c1,-1.6,2.6,.,-10.5,.,
Cc1ccc(NC(=O)CCc2c(C)nn(-c3ccc(N4CCCCC4)nn3)c2C)cc1,.,-5.0,-44.1,44.1,.,
COc1cc(NC(=O)c2cc(S(=O)(=O)N3CCCCC3)c[nH]2)cc(OC)c1,-1.4,100.2*,8.4,-8.4,-1.1,
CCc1nn(C(C)C(=O)N2CCN(c3ccc(OC)cc3)CC2)c(=O)c2cc3occc3n12 (stereo not drawn),-0.5,-2.9,-42.0,42.0,.,
CCC(=O)N1CCN(c2ccc(Cl)cc2NC(=O)c2ccc([N+](=O)[O-])o2)CC1,1.1,0.5,-49.2,49.2,.,
Cc1cccc(NC(=O)c2ccc(S(=O)(=O)NCc3ccco3)cc2)n1,1.0,33.1*,-5.6,5.6,0.5,
COc1ccc(-c2nc3cc(NC(=O)Cc4ccc(OC)c(OC)c4)ccc3o2)cc1,-1.6,55.8*,-1.4,1.4,4.1,
Cc1nc(NC(=S)NC(=O)c2cncc(Br)c2)ccc1Br,-1.1,20.7*,-7.3,7.3,1.2,
O=C(CSCC(=O)Nc1cccc2ccccc12)Nc1cccc2ccccc12,0.5,49.3*,.,.,3.2,
COc1ccccc1N1CCN(c2nc3ccccc3nc2C(C#N)C(=O)OC(C)C)CC1 (stereo not drawn),-0.6,-9.5,-49.0,49.0,.,
Cc1ccc(F)cc1NC(=O)C1C2CCC(O2)C1C(=O)O (stereo not drawn),1.2,-12.0,23.5,-23.5,.,DiI quencher=-3.5%
COc1ccc(C(=O)C2CCCN(Cc3ccc(Sc4nncn4C)o3)C2)cc1F (stereo not drawn),0.2,-1.6,11.4,-11.4,.,
CCNc1nc(Cl)nc(-c2cn(-c3ccccc3)c3ccccc23)n1,-0.2,21.6*,-72.1,72.1*,3.0,DiI quencher=3.5%
COc1ccc(CCC(=O)Nc2ccc(-c3noc(-c4ccc(OC)c(OC)c4)n3)cc2)cc1,0.6,28.6*,-101.0,101.0*,3.1,DiI quencher=-4.8%
O=C(NCc1ccccc1Cl)C1CCN(S(=O)(=O)c2ccc(-n3cnnn3)cc2)CC1,-0.9,-0.7,.,.,.,
Cc1cc(NC(=O)c2ccc(C)c([N+](=O)[O-])c2)no1,-2.5,-3.5,-20.4,20.4,.,
NC(=O)CC(NC(=O)c1ccccc1)c1ccc(NCCOc2ccccc2)c([N+](=O)[O-])c1 (stereo not drawn),-2.1,26.3*,2.1,-2.1,1.7,
Cc1ccc(S(=O)(=O)c2nc(Nc3ccccc3N3CCOCC3)sc2Cl)cc1,-1.2,21.9*,-10.1,10.1,2.8,
Cc1cc(Cl)ccc1NC(=O)C1CCCN1C(=O)c1cccs1 (stereo not drawn),-1.0,-3.1,35.6,-35.6,.,
COc1ccc(C(=O)NNC(=O)c2ccc3ccccc3c2)cc1,-0.7,5.0,-11.6,11.6,.,
Cc1cc(Nc2ccc3c(c2)OCCO3)c2cc(Cl)ccc2n1,2.3,29.4*,30.6,-30.6,-8.0,
CN(C)C(CNC(=O)c1cc(S(=O)(=O)N2CCOCC2)ccc1Cl)c1cccs1 (stereo not drawn),-0.3,0.5,1.3,-1.3,.,
COc1ccc(C(=O)N2CCN(c3ccc([N+](=O)[O-])c(NCCc4ccc(OC)c(OC)c4)c3)CC2)cc1,-0.6,-4.6,-74.5,?,.,DiI quencher=3.0%
O=C(COc1ccc(Cl)cc1)Nc1ccc2oc(-c3ccncc3)nc2c1,-1.5,37.1*,-40.5,40.5,-0.8,
Nn1c(SCC(=O)NC2CCS(=O)(=O)C2)nnc1-c1ccco1 (stereo not drawn),1.9,2.8,-4.2,4.2,.,
SMILES,CDK5 p35 inh,dFosB act-1,SR-BI DiI-HDL act,SR-BI DiI inh,dFosB act-2,others
COc1ccc(/C=N/NC(=O)c2cc3c(ccc4ccccc43)o2)cc1OC,1.1,76.9*,7.5,-7.5,5.2,
Cc1cccc(CS(=O)(=O)Cc2ccc(C(=O)NC3CCCCC3)o2)c1,-0.5,-2.9,-18.2,18.2,.,
COc1ccc2cc(/C=N/NC(=O)c3ccc(CN(c4cccc(Cl)c4Cl)S(C)(=O)=O)cc3)c(Cl)nc2c1,0.2,46.0*,-40.1,40.1,?,
S=C(N/N=C/c1ccccc1Cl)Nc1cccc(Cl)c1Cl,-0.2,36.5*,-50.2,50.2,3.3,
COc1ccc([N+](=O)[O-])cc1NC(=O)COC(=O)c1ccc(O)cc1,1.3,52.7*,-1.0,1.0,6.0,
COCc1nnc(NC(=O)CCN2C(=O)c3ccccc3C2=O)s1,2.7,2.8,0.9,-0.9,.,
COc1ccc(/C=N/n2c(=O)[nH]c3c([nH]c4ccc(Br)cc43)c2=O)cc1CN1CCOCC1,-1.1,28.3*,-2.1,2.1,3.4,
CN(C(=O)COC(=O)c1c2c(nc3ccccc13)/C(=C/c1cccc([N+](=O)[O-])c1)CCC2)C1CCS(=O)(=O)C1 (stereo not drawn),0.3,17.2*,-54.4,54.4,-1.9,DiI quencher=-7.1%
Cc1cccc(NC(=O)c2ccc(OCc3c(C)noc3C)cc2)n1,-2.6,-9.4,-38.6,38.6,.,
O=C(NCCCO)C(=O)Nc1cc2c3c(c1)CCC(=O)N3CCC2,1.3,1.8,0.2,-0.2,.,
Fc1ccc(Nc2nc(Oc3ccc4c(c3)OCO4)nc(N3CCOCC3)n2)c(F)c1,0.8,60.7*,-39.7,39.7,-2.7,
O=C(Nc1cccc(S(=O)(=O)N2CCOCC2)c1)c1ccc(N2CCCC2=O)cc1,-2.5,-6.0,-63.2,63.2,.,
CC1CC(C)(C)CC2(C1)NC(=O)N(CC(=O)Nc1cc(C(F)(F)F)ccc1N1CCCCC1)C2=O (stereo not drawn),0.2,-18.5,-18.2,18.2,.,
CCCN(C(=O)c1cc(S(=O)(=O)N2CCN(CC)CC2)ccc1Cl)C1CCS(=O)(=O)C1 (stereo not drawn),-2.2,-11.3,26.9,-26.9,.,
CCOC(=O)c1[nH]c2c(c1C)C(=O)CC(c1ccc(F)cc1)C2 (stereo not drawn),0.8,20.8*,-71.6,?,2.6,DiI quencher=-2.9%
COc1ccc(N2CCN(C(=O)c3cc(=O)[nH]c4ccccc34)CC2)cc1,-1.6,1.0,-52.1,52.1,.,DiI quencher=-6.7%
O=C(CSc1nc2ccccc2c(=O)n1Cc1ccc(F)cc1)NCc1cccs1,-1.9,34.7*,-1.4,1.4,-1.6,
Cc1cccc(C2c3[nH]c4ccccc4c3CCN2Cc2cccn2-c2ncccn2)c1 (stereo not drawn),0.0,-2.7,-25.3,25.3,.,
Cc1ccc(S(=O)(=O)N2CCN(C(=O)COC(=O)c3ccc([N+](=O)[O-])o3)CC2)c(C)c1,-1.6,-7.5,-11.3,11.3,.,
